ChEMBL document CHEMBL1129512, “Studies on the mechanism of phosphatidylinositol 3-kinase inhibition by wortmannin and related analogs” (J Med Chem, 1996)
Values joined by “and” are separate entries in the source; they are usually repeats but may differ in a detail not shown here. Equal entries are not always repeated.

Key:
Mus musculus [1] = experiment: In vivo inhibition of tumor growth in C3H Mammary model was evaluated at dose 4.0 mg/kg peroral administration; type: functional; conditions: route oral
Procedure, shortened: (§1)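 Murine C3H mammary tumour fragments were implanted subcutaneously by trochar in the axillary region, in groups of 10 randomized mice. Oral dosing started 1 day after implant, daily ×10, as a suspension in 2.5% emulphor EL-620 in 0.9% NaCl (water for one analog). Tumour weight, calculated as length×width²×0.5 from calipers, was measured the day after the last dose. Percent inhibition was calculated versus controls. Groups with >25% lethality were scored toxic.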

[2] = In vitro inhibitory activity against Phosphatidylinositol 3-Kinase
Procedure, shortened: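 Purified PI 3-kinase from bovine brain was used as the enzyme source. Results are reported as IC50 values.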

Mus musculus [3] = experiment: In vivo inhibition of tumor growth in C3H Mammary model was evaluated at dose 2.0 mg/kg peroral administration; type: functional; conditions: route oral; procedure, shortened: as §1
Homo sapiens [4] = experiment: In vivo inhibition of tumor growth in MX-1 mammary model was evaluated at dose 0.75 mg/kg peroral administration; type: functional; conditions: route oral
Homo sapiens [5] = experiment: In vivo inhibition of tumor growth in VRC5 colon model was evaluated at dose 0.75 mg/kg peroral administration; type: functional; conditions: route oral
Homo sapiens [6] = experiment: In vivo inhibition of tumor growth in LX-1 lung model was evaluated at dose 0.38 mg/kg peroral administration; type: functional; conditions: route oral
Procedure, shortened: (§2)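 Human xenograft fragments were implanted s.c. via trochar in the axillary region of mice. Daily oral dosing began 7 days after implant, as a suspension in 2.5% emulphor EL-620 in 0.9% NaCl. There were 10 randomized mice per group. Tumours were measured by caliper 5 days after the last dose, with weight = length × width² × 0.5. Inhibition was 100 × (1 − treated/control mean weight), and toxic meant lethality >25%.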

Mus musculus [7] = experiment: In vivo inhibition of tumor growth in X-5563 plasma cell myeloma model was evaluated at dose 1.25 mg/kg peroral administration; type: functional; conditions: route oral
Homo sapiens [8] = experiment: In vivo inhibition of tumor growth in PANC-1 pancreatic model was evaluated at dose 0.75 mg/kg peroral administration; type: functional; conditions: route oral; procedure, shortened: as §2
Homo sapiens [9] = experiment: In vivo inhibition of tumor growth in VRC5 colon model was evaluated at dose 1.50 mg/kg peroral administration; type: functional; conditions: route oral
Homo sapiens [10] = experiment: In vivo inhibition of tumor growth PANC-1 pancreatic model was evaluated at dose 1.50 mg/kg peroral administration; type: functional; conditions: route oral; procedure, shortened: as §2
Mus musculus [11] = experiment: IIn vivo inhibition of tumor growth in B-16 melanoma model was evaluated by inhibition of tumor growth at dose 0.75 mg/kg peroral administration; type: functional; conditions: B16, route oral
Procedure, shortened: (§3)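 Murine tumours were serially passaged as tumour fragments, implanted s.c. by trochar in the axillary region. Daily oral dosing began 1 day after implant, as a suspension in 2.5% emulphor EL-620 in 0.9% NaCl. There were 10 randomized mice per group. Tumours were measured by caliper the day after the last dose, with weight = length × width² × 0.5. Inhibition was 100 × (1 − mean treated/mean control weight). A group was toxic if lethality was >25%.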

Homo sapiens [12] = experiment: In vivo inhibition of tumor growth in HC1 colon model was evaluated at dose 1.50 mg/kg peroral administration; type: functional; conditions: route oral
Procedure, shortened: (§4)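 HC1 colon and IGROV1 ovarian xenografts were implanted s.c. as fragments by axillary trochar. Daily oral dosing started 14 days after implant, as a suspension in 2.5% emulphor EL-620/0.9% NaCl. Groups were 10 randomized mice.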

Homo sapiens [13] = experiment: In vivo inhibition of tumor growth in IGROV1 ovarian model was evaluated at dose 1.50 mg/kg peroral administration; type: functional; conditions: IGROV-1, route oral; procedure, shortened: as §4
Mus musculus [14] = experiment: In vivo inhibition of tumor growth in 6C3HED lymphosarcomal was evaluated at dose 1.50 mg/kg peroral administration; type: functional; conditions: route oral; procedure, shortened: as §3
Mus musculus [15] = experiment: In vivo inhibition of tumor growth in 6C3HED lymphosarcomal was evaluated at dose 0.75 mg/kg peroral administration; type: functional; conditions: route oral; procedure, shortened: as §3
Homo sapiens [16] = experiment: In vivo toxicity against PI 3-Kinase in GC3 colon model was evaluated by inhibition of tumor growth at dose 0.75 mg/kg peroral administration; type: functional; conditions: route oral; procedure, shortened: as §2
Homo sapiens [17] = experiment: In vivo inhibition of tumor growth in PACA-2 pancreatic model was evaluated at dose 1.50 mg/kg peroral administration; type: functional; conditions: route oral; procedure, shortened: as §2
Mus musculus [18] = experiment: In vivo inhibition of tumor growth in M-5076 ovarian model was evaluated at dose 1.50 mg/kg peroral administration; type: functional; conditions: M5076, route oral
Procedure, shortened: (§5)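 For the murine M-5076 ovarian tumour, fragments were implanted s.c. by trochar in the axilla. Daily oral dosing began 5 days after implant, as a suspension in 2.5% emulphor EL-620/0.9% NaCl. There were 10 randomized mice per group.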

Homo sapiens [19] = experiment: In vivo inhibition of tumor growth IGROV1 ovarian model was evaluated at dose 0.75 mg/kg peroral administration; type: functional; conditions: IGROV-1, route oral; procedure, shortened: as §4
Homo sapiens [20] = experiment: In vivo inhibition of tumor growth in PACA-2 pancreatic model was evaluated at dose 0.75 mg/kg peroral administration; type: functional; conditions: route oral; procedure, shortened: as §2
Homo sapiens [21] = experiment: In vivo inhibition of tumor growth in HC1 colon model was evaluated at dose 0.75 mg/kg peroral administration; type: functional; conditions: route oral; procedure, shortened: as §4
Mus musculus [22] = experiment: In vivo inhibition of tumor growth in C3H Mammary model was evaluated at dose 2.50 mg/kg peroral administration; type: functional; conditions: route oral; procedure, shortened: as §3
Homo sapiens [23] = experiment: In vivo inhibition of tumor growth in BXPC-3 pancreatic model was evaluated at dose 1.50 mg/kg peroral administration; type: functional; conditions: route oral; procedure, shortened: as §2
Homo sapiens [24] = experiment: In vivo inhibition of tumor growth in CX-1 colon model was evaluated at dose 1.50 mg/kg peroral administration; type: functional; conditions: route oral; procedure, shortened: as §2
Homo sapiens [25] = experiment: In vivo inhibition of tumor growth MX-1 mammary model was evaluated at dose 1.50 mg/kg peroral administration; type: functional; conditions: route oral
Mus musculus [26] = experiment: In vivo inhibition of tumor growth in Lewis lung model was evaluated at dose 0.75 mg/kg peroral administration; type: functional; conditions: route oral; procedure, shortened: as §3
Mus musculus [27] = experiment: In vivo inhibition of tumor growth in C-26 colon model was evaluated dose 0.75 mg/kg peroral administration; type: functional; conditions: route oral; procedure, shortened: as §3
Mus musculus [28] = experiment: In vivo inhibition of tumor growth B-16 melanoma model was evaluated at dose 1.50 mg/kg peroral administration; type: functional; conditions: B16, route oral; procedure, shortened: as §3
Homo sapiens [29] = experiment: In vivo inhibition of tumor growth in GC3 colon model was evaluated at dose 0.38 mg/kg peroral administration; type: functional; conditions: route oral; procedure, shortened: as §2
Homo sapiens [30] = experiment: In vivo inhibition of tumor growth in CX-1 colon model was evaluated at dose 0.75 mg/kg peroral administration; type: functional; conditions: route oral; procedure, shortened: as §2
Mus musculus [31] = experiment: In vivo inhibition of tumor growth in C3H Mammary model was evaluated at dose 1.25 mg/kg peroral administration; range is 60-79%; type: functional; conditions: route oral; procedure, shortened: as §3
Mus musculus [32] = experiment: In vivo inhibition of tumor growth in M-5076 ovarian model was evaluated at dose 0.75 mg/kg peroral administration; type: functional; conditions: M5076, route oral; procedure, shortened: as §5
Homo sapiens [33] = experiment: In vivo inhibition of tumor growth in LX-1 lung model was evaluated at dose 0.75 mg/kg peroral administration; type: functional; conditions: route oral; procedure, shortened: as §2
Mus musculus [34] = experiment: In vivo inhibition of tumor growth in C-26 colon model was evaluated dose 1.50 mg/kg peroral administration; type: functional; conditions: route oral; procedure, shortened: as §3
Homo sapiens [35] = experiment: In vivo inhibition of tumor growth in BXPC-3 pancreatic model was evaluated at dose 0.75 mg/kg peroral administration; range is 60-79%; type: functional; conditions: route oral; procedure, shortened: as §2
Mus musculus [36] = experiment: In vivo inhibition of tumor growth in Lewis lung model was evaluated at dose 1.50 mg/kg peroral administration; type: functional; conditions: route oral; procedure, shortened: as §3
Mus musculus [37] = experiment: In vivo inhibition of tumor growth in C3H Mammary model was evaluated at dose 16 mg/kg peroral administration; type: functional; conditions: route oral; procedure, shortened: as §3

SMILES: COC[C@H]1OC(=O)c2coc3c2[C@@]1(C)C1=C(C3=O)[C@@H]2CCC(=O)[C@@]2(C)CC1
- inhibition in vivo at 4 mg/kg (Mus musculus [1]): > 25%
- IC50 [2]: 17 nM
- inhibition in vivo at 2 mg/kg (Mus musculus [3]): < 60%

SMILES: COC[C@H]1OC(=O)C23CC2COC2=C3[C@@]1(C)C1=C(C2=O)[C@@H]2CCC(=O)[C@@]2(C)C[C@H]1OC(C)=O (stereo not given in full)
- IC50 [2]: > 500 nM

SMILES: COC[C@H]1OC(=O)c2coc3c2[C@@]1(C)C1=C(C3=O)[C@@H]2CCC(=O)[C@@]2(C)C[C@H]1OC(C)=O [WORTMANNIN]
- inhibition in vivo at 0.75 mg/kg (Homo sapiens [4]): < 60%
- inhibition in vivo at 0.75 mg/kg (Homo sapiens [5]): < 60%
- inhibition in vivo at 0.38 mg/kg (Homo sapiens [6]): < 60%
- Inhibition (Mus musculus [7]): <60% and >25%
- inhibition in vivo at 0.75 mg/kg (Homo sapiens [8]): < 60%
- inhibition in vivo at 1.5 mg/kg (Homo sapiens [9]): > 25%
- inhibition in vivo at 1.5 mg/kg (Homo sapiens [10]): > 25%
- inhibition in vivo at 0.75 mg/kg (Mus musculus [11]): < 60%
- inhibition in vivo at 1.5 mg/kg (Homo sapiens [12]): > 25%
- inhibition in vivo at 1.5 mg/kg (Homo sapiens [13]): > 25%
- inhibition in vivo at 1.5 mg/kg (Mus musculus [14]): > 25%
- inhibition in vivo at 0.75 mg/kg (Mus musculus [15]): < 60%
- inhibition in vivo at 0.75 mg/kg (Homo sapiens [16]): > 25%
- inhibition in vivo at 1.5 mg/kg (Homo sapiens [17]): > 25%
- inhibition in vivo at 1.5 mg/kg (Mus musculus [18]): > 25%
- inhibition in vivo at 0.75 mg/kg (Homo sapiens [19]): < 60%
- IC50 [2]: 4.2 nM
- inhibition in vivo at 0.75 mg/kg (Homo sapiens [20]): < 60%
- inhibition in vivo at 0.75 mg/kg (Homo sapiens [21]): < 60%
- inhibition in vivo at 2.5 mg/kg (Mus musculus [22]): > 25%
- inhibition in vivo at 1.5 mg/kg (Homo sapiens [23]): > 25%
- inhibition in vivo at 1.5 mg/kg (Homo sapiens [24]): > 25%
- inhibition in vivo at 1.5 mg/kg (Homo sapiens [25]): > 25%
- inhibition in vivo at 0.75 mg/kg (Mus musculus [26]): < 60%
- inhibition in vivo at 0.75 mg/kg (Mus musculus [27]): < 60%
- inhibition in vivo at 1.5 mg/kg (Mus musculus [28]): > 25%
- inhibition in vivo at 0.38 mg/kg (Homo sapiens [29]): > 25%
- inhibition in vivo at 0.75 mg/kg (Homo sapiens [30]): < 60%
- inhibition in vivo at 1.25 mg/kg (Mus musculus [31]): 79%
- inhibition in vivo at 0.75 mg/kg (Mus musculus [32]): < 60%
- inhibition in vivo at 0.75 mg/kg (Homo sapiens [33]): > 25%
- inhibition in vivo at 1.5 mg/kg (Mus musculus [34]): > 25%
- inhibition in vivo at 0.75 mg/kg (Homo sapiens [35]): 79%
- inhibition in vivo at 1.5 mg/kg (Mus musculus [36]): > 25%

SMILES: COC[C@H]1OC(O)=C(C=N)C2=C(O)C(=O)C3=C([C@H](OC(C)=O)C[C@]4(C)C(=O)CC[C@@H]34)[C@]21C
- IC50 [2]: > 500 nM

SMILES: COC(=O)c1coc2c(O)c3c(c(C)c12)C=C[C@]1(C)C(=O)CC[C@@H]31
- inhibition in vivo at 16 mg/kg (Mus musculus [37]): < 60%
- IC50 [2]: 4600 nM

SMILES: COC[C@H]1OC(=O)c2coc3c2[C@@]1(C)C1=C(C3=O)[C@@H]2C[C@@H](O)C(=O)[C@@]2(C)C[C@H]1OC(C)=O
- IC50 [2]: 153 nM

SMILES: COC[C@H]1OC(=O)c2coc3c2[C@@]1(C)C1=C(C3=O)[C@@H]2C[C@@H](Br)C(=O)[C@@]2(C)C[C@H]1OC(C)=O
- IC50 [2]: 77 nM

SMILES: C/N=C/C1=C(O)O[C@H](COC)[C@@]2(C)C1=C(O)C(=O)C1=C2[C@H](OC(C)=O)C[C@]2(C)C(=O)CC[C@@H]12
- IC50 [2]: > 500 nM

SMILES: COC[C@H]1OC(=O)c2c(C)oc3c2[C@@]1(C)C1=C(C3=O)[C@@H]2CCC(=O)[C@@]2(C)C[C@H]1OC(C)=O
- IC50 [2]: > 500 nM
